Reference: ChEMBL document CHEMBL3992532, “Structure-Based Design of Macrocyclic Factor XIa Inhibitors: Discovery of the Macrocyclic Amide Linker” (J Med Chem, 2017)
Blank lines part the entries; values can stand above or below the compound they belong to.

Assays:
Coagulation factor XI [1] = molecular target: T1, Coagulation factor XI (Homo sapiens, UniProt P03951); assay: Inhibition of human coagulation factor 11a using pyroGlu-Pro-Arg-pNA as substrate after 10 to 120 mins at 37 degC by spectrophotometric method
T1 sequence (P03951 19-387 limits assumed): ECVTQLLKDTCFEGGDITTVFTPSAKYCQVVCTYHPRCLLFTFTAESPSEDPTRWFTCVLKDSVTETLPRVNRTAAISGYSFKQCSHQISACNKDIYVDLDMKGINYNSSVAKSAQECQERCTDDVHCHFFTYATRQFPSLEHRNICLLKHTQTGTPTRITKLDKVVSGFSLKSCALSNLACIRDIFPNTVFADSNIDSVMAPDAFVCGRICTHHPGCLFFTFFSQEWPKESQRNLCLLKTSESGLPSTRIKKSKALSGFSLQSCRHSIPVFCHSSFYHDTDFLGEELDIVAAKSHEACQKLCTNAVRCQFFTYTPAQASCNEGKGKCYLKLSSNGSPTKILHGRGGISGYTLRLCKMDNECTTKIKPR
T1 sequence (P03951 388-625 limits assumed): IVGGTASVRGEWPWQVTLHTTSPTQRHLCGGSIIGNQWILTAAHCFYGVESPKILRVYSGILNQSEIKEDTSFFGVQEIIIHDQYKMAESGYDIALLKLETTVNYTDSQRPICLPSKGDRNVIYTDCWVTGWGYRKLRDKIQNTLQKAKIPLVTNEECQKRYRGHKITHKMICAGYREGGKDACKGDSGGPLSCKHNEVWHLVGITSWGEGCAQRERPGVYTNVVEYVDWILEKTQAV
Procedure, shortened: (§1)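 Purified human proteases, 37 °C; reaction started by adding enzyme to substrate (up to 4× Km) ± inhibitor; compound from DMSO, 1% DMSO final except where noted. […] Buffers: FXIa, chymotrypsin, tPA, plasmin, urokinase in 50 mM HEPES pH 7.4, 145 mM NaCl, 5 mM KCl, 0.1% PEG 8000; FXa, thrombin, trypsin, plasma kallikrein, aPC in 100 mM Na phosphate pH 7.4, 200 mM NaCl, 0.5% PEG 8000; FIXa in 50 mM Tris pH 7.4, 100 mM NaCl, 5 mM CaCl2, 0.5% PEG 8000, 2% DMSO.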

Plasma = assay: Anticoagulant activity in human plasma assessed as concentration required to produce 50% increase in activated partial thromboplastin time; format: functional
Procedure, shortened: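 Citrated (one-tenth volume 0.11 M) plasma from healthy volunteers, spun 2,000 g 10 min, kept on ice; 10 mM DMSO stock diluted in plasma, up to 7 concentrations; aPTT on automated coagulometer, duplicates as mean ratio to baseline; EC1.5x (50% prolongation) by linear interpolation, as total plasma concentration.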

Coagulation factor XI [2] = molecular target: T1, Coagulation factor XI; assay: Inhibition of human coagulation factor 11a using pyroGlu-Pro-Arg-pNA as substrate after 10 to 120 mins at 25 degC by spectrophotometric method
[3] = Half life in human liver microsomes; format: ADME, microsome
Prothrombin = Prothrombin (Homo sapiens, UniProt P00734); assay: Inhibition of human thrombin using pyroGlu-Pro-Arg-pNA as substrate after 10 to 120 mins at 37 degC by spectrophotometric method; procedure, shortened: as §1
Coagulation factor X = Coagulation factor X (Homo sapiens, UniProt P00742); assay: Inhibition of human coagulation factor 10a using N-benzoyl-Ile-Glu-(OH,OMe)-Gly-Arg-pNA as substrate after 10 to 120 mins at 37 degC by spectrophotometric method; procedure, shortened: as §1
Chain of Coagulation factor X (P00742 41-179 limits assumed): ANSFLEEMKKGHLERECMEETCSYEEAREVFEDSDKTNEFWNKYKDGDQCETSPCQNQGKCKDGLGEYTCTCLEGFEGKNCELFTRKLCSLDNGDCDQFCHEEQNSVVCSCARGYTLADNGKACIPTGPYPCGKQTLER
Chain of Coagulation factor X (P00742 235-488 limits assumed): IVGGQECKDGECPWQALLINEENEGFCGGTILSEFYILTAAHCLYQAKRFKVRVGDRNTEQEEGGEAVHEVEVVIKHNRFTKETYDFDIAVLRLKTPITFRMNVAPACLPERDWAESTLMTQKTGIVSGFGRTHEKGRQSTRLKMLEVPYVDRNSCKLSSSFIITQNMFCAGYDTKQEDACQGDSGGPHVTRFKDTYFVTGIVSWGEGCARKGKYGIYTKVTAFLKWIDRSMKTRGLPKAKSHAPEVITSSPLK

Coagulation factor XII = molecular target: T2, Coagulation factor XII (Homo sapiens, UniProt P00748); assay: Inhibition of human coagulation factor 12a using H-(D)-CHT-Gly-Arg-pNA as substrate after 10 to 120 mins at 25 degC by spectrophotometric method
T2 sequence (P00748 whole entry): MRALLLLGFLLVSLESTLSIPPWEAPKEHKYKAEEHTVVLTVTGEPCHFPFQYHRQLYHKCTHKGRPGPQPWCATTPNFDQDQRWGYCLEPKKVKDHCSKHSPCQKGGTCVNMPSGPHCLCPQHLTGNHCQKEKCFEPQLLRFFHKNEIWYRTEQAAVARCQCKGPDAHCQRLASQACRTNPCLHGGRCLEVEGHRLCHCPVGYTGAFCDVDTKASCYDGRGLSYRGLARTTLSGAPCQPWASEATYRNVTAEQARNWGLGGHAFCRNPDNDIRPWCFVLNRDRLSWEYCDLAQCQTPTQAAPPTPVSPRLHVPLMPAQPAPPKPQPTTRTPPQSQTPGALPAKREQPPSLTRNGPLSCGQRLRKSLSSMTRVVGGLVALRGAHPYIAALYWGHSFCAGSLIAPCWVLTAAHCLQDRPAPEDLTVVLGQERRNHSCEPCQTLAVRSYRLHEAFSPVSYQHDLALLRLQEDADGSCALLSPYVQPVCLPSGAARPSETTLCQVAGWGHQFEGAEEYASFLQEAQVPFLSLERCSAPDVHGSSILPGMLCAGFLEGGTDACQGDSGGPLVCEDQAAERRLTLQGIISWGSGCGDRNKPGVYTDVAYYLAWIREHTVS

[4] = molecular target: Tissue-type plasminogen activator (Homo sapiens, UniProt P00750); assay: Inhibition of human tissue plasminogen activator using methylsulfonyl-D-cyclohexylalanyl-GlyArg-pNA as substrate after 10 to 120 mins at 37 degC by spectrophotometric method; procedure, shortened: as §1
Chain of Tissue-type plasminogen activator (P00750 whole entry): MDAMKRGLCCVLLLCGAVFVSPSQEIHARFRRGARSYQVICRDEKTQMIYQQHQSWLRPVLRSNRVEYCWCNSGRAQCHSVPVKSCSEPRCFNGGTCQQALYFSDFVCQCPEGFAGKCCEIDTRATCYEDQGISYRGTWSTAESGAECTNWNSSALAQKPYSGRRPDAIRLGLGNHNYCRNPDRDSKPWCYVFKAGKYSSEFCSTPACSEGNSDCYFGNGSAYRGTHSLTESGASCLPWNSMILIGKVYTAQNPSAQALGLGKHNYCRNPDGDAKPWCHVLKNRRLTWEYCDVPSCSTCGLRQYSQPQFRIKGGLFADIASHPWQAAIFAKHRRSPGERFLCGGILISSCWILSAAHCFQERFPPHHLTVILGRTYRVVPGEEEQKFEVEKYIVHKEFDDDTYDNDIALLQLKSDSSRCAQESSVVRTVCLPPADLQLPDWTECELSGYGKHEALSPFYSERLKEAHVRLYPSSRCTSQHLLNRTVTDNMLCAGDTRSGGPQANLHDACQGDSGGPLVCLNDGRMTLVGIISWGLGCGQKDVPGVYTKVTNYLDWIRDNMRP

[5] = Inhibition of human trypsin using N-benzoyl-Ile-Glu-(OH,OMe)-Gly-Arg-pNA as substrate after 10 to 120 mins at 37 degC by spectrophotometric method; procedure, shortened: as §1
Coagulation factor VII = molecular target: T3, Coagulation factor VII (Homo sapiens, UniProt P08709); assay: Inhibition of human coagulation factor 7a using H-(D)-Ile-Pro-Arg-pNA as substrate after 10 to 120 mins at 25 degC by spectrophotometric method
T3 sequence (P08709 whole entry): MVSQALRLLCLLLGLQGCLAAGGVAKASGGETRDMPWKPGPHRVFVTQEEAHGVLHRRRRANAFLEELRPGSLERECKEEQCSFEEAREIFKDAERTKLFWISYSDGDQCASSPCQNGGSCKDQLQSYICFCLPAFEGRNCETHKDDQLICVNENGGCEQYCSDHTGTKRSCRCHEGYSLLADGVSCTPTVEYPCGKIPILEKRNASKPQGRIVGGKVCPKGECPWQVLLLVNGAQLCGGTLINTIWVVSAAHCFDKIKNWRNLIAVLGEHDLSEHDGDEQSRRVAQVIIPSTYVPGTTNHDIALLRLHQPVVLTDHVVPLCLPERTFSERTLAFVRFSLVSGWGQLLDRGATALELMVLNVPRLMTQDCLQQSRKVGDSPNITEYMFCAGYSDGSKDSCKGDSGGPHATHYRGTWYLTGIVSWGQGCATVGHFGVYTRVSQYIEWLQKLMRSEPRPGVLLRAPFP

[6] = Inhibition of human chymotrypsin using MeO-SucArg-Pro-Tyr-pNA as substrate after 10 to 120 mins at 37 degC by spectrophotometric method; procedure, shortened: as §1
Coagulation factor IX = Coagulation factor IX (Homo sapiens, UniProt P00740); assay: Inhibition of human coagulation factor 9a using methylsulfonyl-D-cyclohexylglycyl-Gly-Arg-AMC as substrate after 10 to 120 mins at 37 degC by spectrophotometric method; procedure, shortened: as §1
Chain of Coagulation factor IX (P00740 47-191 limits assumed): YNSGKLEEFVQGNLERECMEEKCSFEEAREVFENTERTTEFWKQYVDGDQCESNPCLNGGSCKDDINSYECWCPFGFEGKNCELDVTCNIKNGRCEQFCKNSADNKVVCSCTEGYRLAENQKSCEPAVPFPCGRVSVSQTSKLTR
Chain of Coagulation factor IX (P00740 227-461 limits assumed): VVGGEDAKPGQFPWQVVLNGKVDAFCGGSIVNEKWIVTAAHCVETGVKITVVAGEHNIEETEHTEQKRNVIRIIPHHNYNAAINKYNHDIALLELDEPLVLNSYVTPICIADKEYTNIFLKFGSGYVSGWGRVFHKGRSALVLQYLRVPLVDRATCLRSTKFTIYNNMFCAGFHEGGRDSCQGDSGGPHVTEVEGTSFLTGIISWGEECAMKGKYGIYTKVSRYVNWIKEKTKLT

Plasma kallikrein = Plasma kallikrein (Homo sapiens, UniProt P03952); assay: Inhibition of human plasma kallikrein using H-(D)-Pro-Phe-Arg-pNA as substrate after 10 to 120 mins at 37 degC by spectrophotometric method; procedure, shortened: as §1
Chain of Plasma kallikrein (P03952 20-390 limits assumed): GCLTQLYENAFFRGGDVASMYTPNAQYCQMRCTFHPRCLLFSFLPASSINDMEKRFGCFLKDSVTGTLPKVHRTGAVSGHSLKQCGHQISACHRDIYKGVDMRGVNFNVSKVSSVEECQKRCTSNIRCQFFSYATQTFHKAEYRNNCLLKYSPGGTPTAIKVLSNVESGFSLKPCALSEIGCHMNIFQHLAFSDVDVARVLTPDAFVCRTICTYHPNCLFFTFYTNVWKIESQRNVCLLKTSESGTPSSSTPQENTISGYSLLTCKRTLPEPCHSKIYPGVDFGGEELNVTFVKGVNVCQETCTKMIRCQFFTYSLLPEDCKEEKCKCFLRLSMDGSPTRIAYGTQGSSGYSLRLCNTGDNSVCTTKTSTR
Chain of Plasma kallikrein (P03952 391-638 limits assumed): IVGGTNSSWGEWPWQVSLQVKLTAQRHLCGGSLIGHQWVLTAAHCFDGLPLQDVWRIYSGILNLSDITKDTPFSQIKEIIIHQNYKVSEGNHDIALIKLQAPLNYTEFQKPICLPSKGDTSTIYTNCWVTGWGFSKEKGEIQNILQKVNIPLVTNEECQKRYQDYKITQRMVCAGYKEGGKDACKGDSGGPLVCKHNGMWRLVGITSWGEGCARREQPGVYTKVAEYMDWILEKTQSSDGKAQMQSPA

[7] = molecular target: Vitamin K-dependent protein C (Homo sapiens, UniProt P04070); assay: Inhibition of human activated protein C using pyroGlu-Pro-Arg-pNA as substrate after 10 to 120 mins at 37 degC by spectrophotometric method; procedure, shortened: as §1
Chain of Vitamin K-dependent protein C (P04070 43-197 limits assumed): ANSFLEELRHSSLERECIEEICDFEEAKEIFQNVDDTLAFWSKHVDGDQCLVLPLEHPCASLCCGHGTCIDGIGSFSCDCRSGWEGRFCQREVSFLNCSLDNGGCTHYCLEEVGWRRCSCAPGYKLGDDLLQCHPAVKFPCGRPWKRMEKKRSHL
Chain of Vitamin K-dependent protein C (P04070 212-461 limits assumed): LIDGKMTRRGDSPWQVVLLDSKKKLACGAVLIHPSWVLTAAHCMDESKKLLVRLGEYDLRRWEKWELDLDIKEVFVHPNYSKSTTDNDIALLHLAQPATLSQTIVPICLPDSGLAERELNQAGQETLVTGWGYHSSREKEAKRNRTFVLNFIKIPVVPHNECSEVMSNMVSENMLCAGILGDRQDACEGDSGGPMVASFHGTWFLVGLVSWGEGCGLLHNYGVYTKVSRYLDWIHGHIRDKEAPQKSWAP

Plasminogen = Plasminogen (Homo sapiens, UniProt P00747); assay: Inhibition of human plasmin using H-(D)-Val-Leu-LyspNA as substrate after 10 to 120 mins at 37 degC by spectrophotometric method; procedure, shortened: as §1
Chain of Plasminogen (P00747 97-580 limits assumed): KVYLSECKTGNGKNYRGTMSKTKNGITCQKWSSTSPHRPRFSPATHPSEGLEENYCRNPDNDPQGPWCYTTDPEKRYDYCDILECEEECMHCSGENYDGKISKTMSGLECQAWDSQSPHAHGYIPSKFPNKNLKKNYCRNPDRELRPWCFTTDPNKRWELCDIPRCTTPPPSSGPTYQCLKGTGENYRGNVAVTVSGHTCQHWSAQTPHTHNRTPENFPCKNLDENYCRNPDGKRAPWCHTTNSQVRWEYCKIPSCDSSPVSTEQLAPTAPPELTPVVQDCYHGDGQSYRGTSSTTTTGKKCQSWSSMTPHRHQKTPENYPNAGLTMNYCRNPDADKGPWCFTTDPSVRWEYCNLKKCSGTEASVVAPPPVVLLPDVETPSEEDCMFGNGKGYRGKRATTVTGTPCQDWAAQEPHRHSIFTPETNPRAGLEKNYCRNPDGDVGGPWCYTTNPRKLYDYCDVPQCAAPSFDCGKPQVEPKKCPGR
Chain of Plasminogen (P00747 581-810 limits assumed): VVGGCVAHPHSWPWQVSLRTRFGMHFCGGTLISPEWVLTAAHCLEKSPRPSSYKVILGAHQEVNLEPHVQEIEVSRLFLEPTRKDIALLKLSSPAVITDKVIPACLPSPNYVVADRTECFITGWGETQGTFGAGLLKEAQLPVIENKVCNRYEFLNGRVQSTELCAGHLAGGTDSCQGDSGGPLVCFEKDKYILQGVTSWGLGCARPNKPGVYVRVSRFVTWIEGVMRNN

[8] = molecular target: Urokinase-type plasminogen activator (Homo sapiens, UniProt P00749); assay: Inhibition of human urokinase using pyro-Glu-Gly-Arg-pNA as substrate after 10 to 120 mins at 37 degC by spectrophotometric method; procedure, shortened: as §1
[9] = Half life in dog liver microsomes; format: ADME, Canis lupus familiaris, microsome
Canis familiaris [10] = assay: AUC in Beagle dog at 0.42 mg/kg, po administered via gavage as cassette dose by LC-MS/MS method; format: ADME, organism-based, Canis lupus familiaris; details: in vivo
Procedure, shortened: (§2)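 Dog PK vehicles as footnoted: iv in 70% PEG 400/20% water/10% ethanol; po either 70% PEG 400/20% TPGS/10% ethanol or the same PEG 400/water/ethanol vehicle used for iv.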

Canis familiaris [11] = assay: Oral bioavailability in Beagle dog at 0.42 mg/kg administered via gavage as cassette dose by LC-MS/MS method; format: ADME, organism-based, Canis lupus familiaris; details: in vivo; procedure, shortened: as §2
[12] = Volume of distribution at steady state in Beagle dog at 0.21 mg/kg, iv administered as 10 mins infusion or 0.42 mg/kg, po via gavage administered as cassette dose by LC-MS/MS method; format: ADME, organism-based, Canis lupus familiaris; details: in vivo, read-out: Vdss; procedure, shortened: as §2
[13] = Half life in Beagle dog at 0.21 mg/kg, iv administered as 10 mins infusion or 0.42 mg/kg, po via gavage administered as cassette dose by LC-MS/MS method; format: ADME, organism-based, Canis lupus familiaris; details: in vivo; procedure, shortened: as §2
Canis familiaris [14] = assay: AUC in Beagle dog at 0.23 mg/kg, po administered via gavage as cassette dose by LC-MS/MS method; format: ADME, organism-based, Canis lupus familiaris; details: in vivo; procedure, shortened: as §2
[15] = Volume of distribution at steady state in Beagle dog at 0.2 mg/kg, iv administered as 10 mins infusion or 0.23 mg/kg, po via gavage administered as cassette dose by LC-MS/MS method; format: ADME, organism-based, Canis lupus familiaris; details: in vivo, read-out: Vdss; procedure, shortened: as §2
[16] = Protein binding in dog plasma; format: ADME, cell-free, Canis lupus familiaris; details: read-out: PPB (converted)
[17] = Half life in Beagle dog at 0.2 mg/kg, iv administered as 10 mins infusion or 0.23 mg/kg, po via gavage administered as cassette dose by LC-MS/MS method; format: ADME, organism-based, Canis lupus familiaris; details: in vivo; procedure, shortened: as §2
Canis familiaris [18] = assay: Oral bioavailability in Beagle dog at 0.23 mg/kg administered via gavage as cassette dose by LC-MS/MS method; format: ADME, organism-based, Canis lupus familiaris; details: in vivo; procedure, shortened: as §2

- Ki (Coagulation factor XI [1]): 68 nM
SMILES: COC(=O)Nc1ccc2c(c1)CCCCCCC[C@H](NC(=O)/C=C/c1cc(Cl)ccc1-n1cnnn1)c1nc-2c(Cl)[nH]1
- EC1.5 (Plasma): 34 µM

- Ki (Coagulation factor XI [2]): 420 nM
SMILES: COC(=O)Nc1ccc2c(c1)OCCCCC[C@H](NC(=O)/C=C/c1cc(Cl)ccc1-n1cnnn1)c1nc-2c[nH]1

- Ki (Coagulation factor XI [1]): 514 nM
- half-life [3]: 17 min
SMILES: COC(=O)Nc1ccc2c(c1)NCCC/C=C/C[C@H](NC(=O)/C=C/c1cc(Cl)ccc1-n1cnnn1)c1nc-2c[nH]1

- Ki (Coagulation factor XI [1]): 27 nM
- half-life [3]: 12 min
SMILES: C=CC[C@H](NC(=O)/C=C/c1cc(Cl)ccc1-n1cnnn1)c1nc(-c2ccc(NC(=O)OC)cc2NC(=O)CC)c[nH]1
- EC1.5 (Plasma): 21 µM

- Ki (Coagulation factor XI [1]): 5.8 nM
- Ki (Prothrombin): > 11.5 µM
- Ki (Coagulation factor X): > 13.3 µM
- Ki (Coagulation factor XII): > 3.05 µM
- Ki [4]: > 6.15 µM
- Ki [5]: > 10 µM
- Ki (Coagulation factor VII): > 13.4 µM
- Ki [6]: > 4.53 µM
- Ki (Coagulation factor IX): > 27.1 µM
- Ki (Plasma kallikrein): 519 nM
- Ki [7]: > 21.5 µM
- Ki (Plasminogen): > 15.2 µM
- Ki [8]: > 15.1 µM
SMILES: COC(=O)Nc1ccc(-c2nc([C@H](Cc3ccccc3)NC(=O)/C=C/c3cc(Cl)ccc3-n3cnnn3)[nH]c2Cl)cc1
- EC1.5 (Plasma): 5.3 µM

- Ki (Coagulation factor XI [1]): 0.88 nM
- half-life [3]: 69 min
SMILES: COC(=O)Nc1ccc2c(c1)NC(=O)OC/C=C/C[C@H](NC(=O)/C=C/c1cc(Cl)ccc1-n1cnnn1)c1nc-2c[nH]1
- EC1.5 (Plasma): 0.45 µM

- Ki (Coagulation factor XI [1]): 87 nM
- half-life [9]: > 120 min
- AUC (Canis familiaris [10]): 458 nM·h
- F (Canis familiaris [11]): 12%
- Vd [12]: 0.7 L/kg
- half-life [13]: 192 min
SMILES: COC(=O)Nc1ccc2c(c1)CCCCCC[C@H](NC(=O)/C=C/c1cc(Cl)ccc1-n1cnnn1)c1nc-2c[nH]1
- EC1.5 (Plasma): >40 µM

- Ki (Coagulation factor XI [1]): 1 nM
- AUC (Canis familiaris [14]): 21 nM·h
- Ki (Prothrombin): > 11.5 µM
- half-life [9]: > 120 min
- Vd [15]: 0.8 L/kg
- Ki (Coagulation factor X): > 13.3 µM
- fraction unbound [16]: 0.098
- half-life [17]: 60 min
- Ki (Coagulation factor XII): > 3.05 µM
- Ki [4]: > 6.15 µM
- Ki [5]: 8.39 µM
- Ki (Coagulation factor VII): 3.19 µM
- Ki [6]: 3.94 µM
- Ki (Coagulation factor IX): > 27.1 µM
- Ki (Plasma kallikrein): 70 nM
- F (Canis familiaris [18]): 6%
- Ki [7]: > 21.5 µM
- Ki (Plasminogen): > 15.2 µM
- Ki [8]: > 15.1 µM
- half-life [3]: 90 min
SMILES: COC(=O)Nc1ccc2c(c1)NC(=O)CCCC[C@H](NC(=O)/C=C/c1cc(Cl)ccc1-n1cnnn1)c1nc-2c[nH]1
- EC1.5 (Plasma): 0.3 µM

- Ki (Coagulation factor XI [1]): 3920 nM
SMILES: COC(=O)Nc1ccc2c(c1)OCCC/C=C/C[C@H](NC(=O)/C=C/c1cc(Cl)ccc1-n1cnnn1)c1nc-2c[nH]1
